Laboratory results from ChEMBL document CHEMBL4351001, “2-Aminoimidazole-based antagonists of the 5-HT6 receptor - A new concept in aminergic GPCR ligand design” (Eur J Med Chem, 2019).

What was measured:
[1] = target: T1, 5-hydroxytryptamine receptor 1A (Homo sapiens, UniProt P08908); experiment: Displacement of [3H]-8-OH-DPAT from human 5HT1A receptor expressed in HEK293 cells incubated for 1 hr by liquid scintillation counter method; format: cell-based
T1 sequence (P08908 whole entry): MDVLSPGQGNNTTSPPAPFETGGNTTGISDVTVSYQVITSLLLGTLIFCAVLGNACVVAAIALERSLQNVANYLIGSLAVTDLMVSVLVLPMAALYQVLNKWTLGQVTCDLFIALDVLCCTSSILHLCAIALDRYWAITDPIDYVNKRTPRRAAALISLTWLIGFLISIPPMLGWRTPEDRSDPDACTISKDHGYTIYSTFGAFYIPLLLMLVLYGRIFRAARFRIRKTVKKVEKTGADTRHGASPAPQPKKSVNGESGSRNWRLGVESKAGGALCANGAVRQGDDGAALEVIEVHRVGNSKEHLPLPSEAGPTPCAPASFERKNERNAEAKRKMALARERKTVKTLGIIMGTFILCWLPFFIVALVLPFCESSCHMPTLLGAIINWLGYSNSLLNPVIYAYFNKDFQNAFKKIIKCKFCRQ
Summary of the method: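 HEK293 cells stably expressing human 5-HT1AR; membranes in 50 mM Tris–HCl, 0.1 mM EDTA, 4 mM MgCl2, 10 μM pargyline, 0.1% ascorbate; incubated 1 h at room temperature, then filtered. Nonspecific binding defined with 10 μM 5-HT.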

[2] = target: 5-hydroxytryptamine receptor 2A (Homo sapiens, UniProt P28223); experiment: Displacement of [3H]ketanserin from human 5HT2A receptor expressed in CHOK1 cells incubated for 1 hr by liquid scintillation counter method; format: cell-based
Sequence of 5-hydroxytryptamine receptor 2A (P28223 whole entry): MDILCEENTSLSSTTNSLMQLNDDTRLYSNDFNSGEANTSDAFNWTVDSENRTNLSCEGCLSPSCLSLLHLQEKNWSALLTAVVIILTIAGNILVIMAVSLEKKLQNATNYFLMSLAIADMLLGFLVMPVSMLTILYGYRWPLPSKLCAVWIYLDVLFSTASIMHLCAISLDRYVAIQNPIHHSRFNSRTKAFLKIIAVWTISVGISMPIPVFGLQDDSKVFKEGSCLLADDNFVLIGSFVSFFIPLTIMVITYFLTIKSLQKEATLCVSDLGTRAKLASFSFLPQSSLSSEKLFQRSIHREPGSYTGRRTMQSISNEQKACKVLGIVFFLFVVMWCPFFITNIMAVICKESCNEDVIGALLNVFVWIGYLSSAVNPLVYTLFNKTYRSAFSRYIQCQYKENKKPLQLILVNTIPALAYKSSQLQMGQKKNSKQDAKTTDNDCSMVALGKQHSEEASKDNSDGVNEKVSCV

[3] = target: D(2) dopamine receptor (Homo sapiens, UniProt P14416); experiment: Displacement of [3H]-methylspiperone from human D2 long receptor expressed in HEK293 cells measured after 1 hr by liquid scintillation counter method; format: cell-based
Sequence of D(2) dopamine receptor (P14416 whole entry): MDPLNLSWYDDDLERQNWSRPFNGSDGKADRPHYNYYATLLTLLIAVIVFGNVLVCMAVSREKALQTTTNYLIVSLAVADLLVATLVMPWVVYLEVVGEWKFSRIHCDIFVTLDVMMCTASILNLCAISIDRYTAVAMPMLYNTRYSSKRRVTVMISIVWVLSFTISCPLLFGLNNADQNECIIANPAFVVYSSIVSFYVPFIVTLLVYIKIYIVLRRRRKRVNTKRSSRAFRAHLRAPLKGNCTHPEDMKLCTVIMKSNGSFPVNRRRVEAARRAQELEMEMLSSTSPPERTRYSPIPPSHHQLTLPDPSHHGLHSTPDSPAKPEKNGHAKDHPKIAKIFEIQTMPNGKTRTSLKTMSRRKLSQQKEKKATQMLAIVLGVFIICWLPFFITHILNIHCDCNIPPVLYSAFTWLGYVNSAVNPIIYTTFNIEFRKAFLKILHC
Summary of the method: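 HEK293 membranes stably expressing human D2L receptor, incubated 1 h at 37°C, then filtered and retained radioactivity counted; (+)-butaclamol 1 μM defines nonspecific binding. Tested in triplicate at 7–8 concentrations (10⁻¹¹–10⁻⁴ M); Ki via Cheng-Prusoff, averaged over at least two independent experiments.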

[4] = target: 5-hydroxytryptamine receptor 6 (Homo sapiens, UniProt P50406); experiment: Displacement of [3H]LSD from human 5HT6 receptor expressed in HEK293 cells measured after 1 hr by liquid scintillation counter method; format: cell-based
Sequence of 5-hydroxytryptamine receptor 6 (P50406 whole entry): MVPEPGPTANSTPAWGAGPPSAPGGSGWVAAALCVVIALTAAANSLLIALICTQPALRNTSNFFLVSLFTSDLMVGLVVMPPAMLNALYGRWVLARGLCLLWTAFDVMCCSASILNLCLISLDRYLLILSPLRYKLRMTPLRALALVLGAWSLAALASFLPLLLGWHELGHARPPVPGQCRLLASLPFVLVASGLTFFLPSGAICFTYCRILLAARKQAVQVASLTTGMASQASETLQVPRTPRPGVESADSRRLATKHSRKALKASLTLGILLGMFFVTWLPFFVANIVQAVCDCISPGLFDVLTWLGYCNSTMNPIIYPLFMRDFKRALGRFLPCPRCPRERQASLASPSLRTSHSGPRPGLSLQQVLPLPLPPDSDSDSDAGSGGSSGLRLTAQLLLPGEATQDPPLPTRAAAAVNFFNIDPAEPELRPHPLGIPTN

[5] = target: 5-hydroxytryptamine receptor 7 (Homo sapiens, UniProt P34969); experiment: Displacement of [3H]-5-CT from human 5HT7 receptor expressed in HEK293 cells measured after 1 hr by liquid scintillation counter method; format: cell-based
Sequence of 5-hydroxytryptamine receptor 7 (P34969 whole entry): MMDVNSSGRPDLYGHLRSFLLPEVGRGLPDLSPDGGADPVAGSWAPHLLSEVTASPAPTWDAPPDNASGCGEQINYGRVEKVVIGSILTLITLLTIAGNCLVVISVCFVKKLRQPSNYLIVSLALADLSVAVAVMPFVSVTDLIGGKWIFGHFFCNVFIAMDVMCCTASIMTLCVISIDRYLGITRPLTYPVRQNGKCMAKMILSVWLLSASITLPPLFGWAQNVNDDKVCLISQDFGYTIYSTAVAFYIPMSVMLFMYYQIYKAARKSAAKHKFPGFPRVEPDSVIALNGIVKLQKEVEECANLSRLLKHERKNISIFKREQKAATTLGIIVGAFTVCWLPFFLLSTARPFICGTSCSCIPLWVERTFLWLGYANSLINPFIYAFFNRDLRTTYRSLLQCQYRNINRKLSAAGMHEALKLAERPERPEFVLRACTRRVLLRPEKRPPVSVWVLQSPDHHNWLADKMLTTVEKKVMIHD

[6] = Solubility of compound in water; format: physicochemical; conditions: buffer
[7] = in vitro; conditions: rat
[8] = Stability of compound in rat liver microsomes; format: ADME, Microsome
Summary of the method: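 Incubation in triplicate with rat liver microsomes at 37°C with NADP, G6P, G6P dehydrogenase and MgCl2. Verapamil and donepezil served as microsomal activity standards.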

[9] = in vitro; conditions: rat, microsomes
[10] = target: T2, Alpha-1A adrenergic receptor (Rattus norvegicus) (UniProt P43140); experiment: Displacement of [3H] prazosin from rat alpha 1A adrenergic receptor at 10^-6 M measured after 60 mins by scintillation counter method relative to control
T2 sequence (whole entry): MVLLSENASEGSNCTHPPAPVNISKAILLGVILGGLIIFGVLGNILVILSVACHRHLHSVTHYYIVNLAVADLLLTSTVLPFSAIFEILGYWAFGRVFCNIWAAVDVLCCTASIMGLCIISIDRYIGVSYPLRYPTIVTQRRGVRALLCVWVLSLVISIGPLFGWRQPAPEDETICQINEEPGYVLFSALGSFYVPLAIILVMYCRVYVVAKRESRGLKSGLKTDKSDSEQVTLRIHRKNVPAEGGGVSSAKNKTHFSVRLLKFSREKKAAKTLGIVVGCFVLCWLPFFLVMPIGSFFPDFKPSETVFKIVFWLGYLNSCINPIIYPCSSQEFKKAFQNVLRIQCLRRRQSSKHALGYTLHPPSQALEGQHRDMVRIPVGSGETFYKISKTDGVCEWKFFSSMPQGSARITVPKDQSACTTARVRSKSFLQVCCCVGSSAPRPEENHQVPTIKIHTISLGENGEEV

[11] = target: Histamine H1 receptor (Homo sapiens) (UniProt P35367); experiment: Displacement of [3H] pyrilamine from human recombinant H1 histamine receptor at 10^-6 M measured after 60 mins by scintillation counting method relative to control
Sequence of Histamine H1 receptor (Homo sapiens) (P35367 whole entry): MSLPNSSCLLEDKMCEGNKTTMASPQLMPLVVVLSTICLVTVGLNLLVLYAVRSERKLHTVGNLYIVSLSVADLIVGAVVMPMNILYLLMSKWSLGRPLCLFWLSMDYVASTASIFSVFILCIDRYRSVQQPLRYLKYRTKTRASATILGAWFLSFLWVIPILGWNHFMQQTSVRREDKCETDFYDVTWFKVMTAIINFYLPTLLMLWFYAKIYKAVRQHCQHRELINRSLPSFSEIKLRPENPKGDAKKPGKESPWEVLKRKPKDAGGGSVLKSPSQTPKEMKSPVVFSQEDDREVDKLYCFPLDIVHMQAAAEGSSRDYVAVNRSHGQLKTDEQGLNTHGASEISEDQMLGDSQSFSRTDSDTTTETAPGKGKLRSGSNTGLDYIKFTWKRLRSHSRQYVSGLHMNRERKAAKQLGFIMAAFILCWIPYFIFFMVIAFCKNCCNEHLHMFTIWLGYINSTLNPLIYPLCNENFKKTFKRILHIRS

| SMILES | Ki ([2]; read-out: Ki) | solubility [6] | Ki ([1]; read-out: Ki) | also measured |
| --- | --- | --- | --- | --- |
| COc1ccc2c(c1)c(-c1c(C)nc(N)n1CC(F)F)cn2S(=O)(=O)c1ccccc1 | 3.24 µM | Insoluble |  | Ki ([1]; hek293): Not Active; Ki [3]: 3.8 µM; Ki [4]: 0.157 µM; Ki ([5]; hek293): Not Active |
| COc1ccc2c(c1)c(-c1[nH]c(N)nc1C)cn2S(=O)(=O)c1ccc2ccccc2c1.Cl | 1.05 µM | Soluble |  |  |
| CC(=O)Nc1nc(C)c(-c2cn(S(=O)(=O)c3cccc4ccccc34)c3ccccc23)[nH]1 |  | Insoluble |  |  |
| CCC(=O)Nc1nc(CC)c(-c2cn(S(=O)(=O)c3ccccc3)c3ccc(OC)cc23)[nH]1 |  | Insoluble |  |  |
| COc1ccc2c(c1)c(-c1[nH]c(NC(C)=O)nc1C)cn2S(=O)(=O)c1cccc2ccccc12 | > 10 µM | Insoluble |  |  |
| COc1ccc2c(c1)c(-c1nc(N)sc1C)cn2S(=O)(=O)c1ccccc1 | 2.46 µM | Insoluble |  |  |
| Cl.Nc1ncc(-c2cccc3c2ccn3S(=O)(=O)c2ccccc2)[nH]1 | 2.29 µM | Soluble |  |  |
| Cl.Nc1ncc(-c2cn(S(=O)(=O)c3ccccc3)c3ccccc23)[nH]1 | 0.891 µM | Soluble | 0.126 µM |  |
| O=S(=O)(c1ccccc1)c1cnc2c(N3CCNCC3)cccc2c1 [INTEPIRDINE] |  |  |  | microsomal CLint ([7]; liver microsomes): 6.6 µL/min/mg |
| CCC(=O)Nc1nc(C)c(-c2ccc3ccn(S(=O)(=O)c4ccccc4)c3c2)[nH]1 | 7.41 µM | Insoluble |  |  |
| CCc1nc(NC(C)=O)[nH]c1-c1cn(S(=O)(=O)c2ccccc2)c2ccccc12 | > 10 µM | Insoluble |  |  |
| CCC(=O)Nc1nc(C)c(-c2cn(S(=O)(=O)c3cccc4ccccc34)c3ccccc23)[nH]1 | > 10 µM | Insoluble |  |  |
| CCC(=O)Nc1nc(C)c(-c2cccc3c2ccn3S(=O)(=O)c2ccccc2)[nH]1 | > 10 µM | Insoluble | > 10 µM |  |
| CC(=O)Nc1ncc(-c2cn(S(=O)(=O)c3ccccc3)c3ccccc23)[nH]1 |  | Insoluble | > 10 µM |  |
| COc1ccc2c(c1)c(-c1nc(N)sc1C)cn2S(=O)(=O)c1ccc2ccccc2c1 |  | Insoluble |  |  |
| COc1ccc2c(c1)c(-c1[nH]c3cccc[n+]3c1C)cn2S(=O)(=O)c1ccccc1.[Br-] | > 10 µM | Soluble |  |  |
| CC(=O)N1CCCn2c1nc(C)c2-c1cn(S(=O)(=O)c2ccccc2)c2ccccc12 | > 10 µM | Insoluble | > 10 µM |  |
| Fc1ccc2c(CCNCc3cccc(OCC(F)(F)C(F)F)c3)c[nH]c2c1 [IDALOPIRDINE] |  |  |  | microsomal CLint ([7]; microsomes): 99.3 µL/min/mg |
| COc1ccc2c(c1)c(-c1[nH]c(NCc3ccccc3)nc1C)cn2S(=O)(=O)c1ccccc1 |  | Insoluble |  | Ki ([1]; hek293): Not Active |
| COc1ccc2c(c1)c(-c1[nH]c(NCCc3ccccc3)nc1C)cn2S(=O)(=O)c1ccccc1 | 1.91 µM | Insoluble |  | Ki ([1]; hek293): Not Active; Ki [3]: 2.14 µM; Ki [4]: 0.083 µM; Ki ([5]; hek293): Not Active |
| CCC(=O)Nc1nc(C)c(-c2cn(S(=O)(=O)c3cccc(F)c3)c3ccc(OC)cc23)[nH]1 | > 10 µM | Insoluble | > 10 µM |  |
| COc1ccc2c(c1)c(-c1nc(N)sc1C)cn2S(=O)(=O)c1cccc2ccccc12 |  | Insoluble |  |  |
| COc1ccc2c(c1)c(-c1cnc(N)[nH]1)cn2S(=O)(=O)c1cccc(F)c1.Cl |  | Soluble |  |  |

| SMILES | Ki ([2]; read-out: Ki) | solubility [6] | Ki ([1]; read-out: Ki) | also measured |
| --- | --- | --- | --- | --- |
| COc1ccc2c(c1)c(-c1[nH]c3nccc[n+]3c1C)cn2S(=O)(=O)c1ccccc1.[Br-] | > 10 µM | Soluble | > 10 µM |  |
| CCC(=O)Nc1nc(C)c(-c2cn(S(=O)(=O)c3ccc4ccccc4c3)c3ccc(OC)cc23)[nH]1 | > 10 µM | Insoluble |  |  |
| COc1ccc2c(c1)c(-c1[nH]c(NC(C)=O)nc1C)cn2S(=O)(=O)c1cccc(F)c1 | > 10 µM | Insoluble | > 10 µM |  |
| CCC(=O)Nc1nc(C)c(-c2cn(S(=O)(=O)c3ccccc3)c3ccc(OC)cc23)[nH]1 |  | Insoluble |  | Ki [3]: > 10 µM; Ki [4]: 0.014 µM; Ki ([5]; read-out: Ki): > 10 µM; Stability [8]: Stable; microsomal CLint ([7]; microsomes): 17.1 µL/min/mg; half-life [9]: 81 min |
| COc1ccc2c(c1)c(-c1[nH]c(NC(C)=O)nc1C)cn2S(=O)(=O)c1ccc2ccccc2c1 | > 10 µM | Insoluble |  |  |
| CCC(=O)Nc1nc(C)c(-c2cn(S(=O)(=O)c3cccc4ccccc34)c3ccc(OC)cc23)[nH]1 |  | Insoluble |  |  |
| CC(=O)Nc1nc(C)c(-c2c(C)n(S(=O)(=O)c3ccccc3)c3ccccc23)[nH]1 |  | Insoluble | > 10 µM |  |
| COc1ccc2c(c1)c(-c1cnc(NC(C)=O)[nH]1)cn2S(=O)(=O)c1ccccc1 |  | Insoluble | > 10 µM |  |
| COc1ccc2c(c1)c(-c1[nH]c(NC(=O)Cc3ccccc3)nc1C)cn2S(=O)(=O)c1ccccc1 | > 10 µM | Insoluble |  | Ki [3]: > 10 µM; Ki [4]: 0.003 µM; Ki ([5]; read-out: Ki): > 10 µM |
| CCc1nc(N)[nH]c1-c1cn(S(=O)(=O)c2ccccc2)c2ccc(OC)cc12.Cl | 0.661 µM | Soluble | > 10 µM |  |
| CCc1nc(N)[nH]c1-c1cn(S(=O)(=O)c2ccccc2)c2ccccc12.Cl | 0.107 µM | Soluble |  |  |
| COc1ccc2c(c1)c(-c1cnc(NC(C)=O)[nH]1)cn2S(=O)(=O)c1cccc(F)c1 | > 10 µM | Insoluble |  |  |
| COc1ccc2c(c1)c(-c1[nH]c(NC(C)=O)nc1C)cn2S(=O)(=O)c1ccccc1 | > 10 µM | Insoluble | > 10 µM |  |
| O=S(=O)(c1ccccc1)n1cc(-c2c[n+]3cccnc3[nH]2)c2ccccc21.[Br-] | > 10 µM | Soluble | > 10 µM | Ki [4]: 0.05 µM; Ki ([5]; read-out: Ki): > 10 µM; Stability [8]: Unstable; microsomal CLint ([7]; microsomes): 230 µL/min/mg; half-life [9]: 6 min |
| COc1ccc2c(c1)c(-c1[nH]c(N)nc1C)cn2S(=O)(=O)c1cccc(F)c1.Cl | 1.12 µM | Soluble | > 10 µM |  |
| Cc1sc(N)nc1-c1cn(S(=O)(=O)c2ccccc2)c2ccccc12 |  | Insoluble |  | Ki ([1]; hek293): Not Active |
| CCc1nc(NC(C)=O)[nH]c1-c1cn(S(=O)(=O)c2ccccc2)c2ccc(OC)cc12 | > 10 µM | Insoluble | > 10 µM |  |
| CC(=O)Nc1nc(C)c(-c2ccc3ccn(S(=O)(=O)c4ccccc4)c3c2)[nH]1 | > 10 µM |  |  | inhibition [10]: -4.2%; inhibition [11]: -1.9% |
| CC(=O)N1CCn2c1nc(C)c2-c1cn(S(=O)(=O)c2ccccc2)c2ccccc12 | > 10 µM | Insoluble | > 10 µM |  |
| COc1ccc2c(c1)c(-c1[nH]c(N)nc1C)cn2S(=O)(=O)c1cccc2ccccc12 | 1.66 µM |  | > 10 µM |  |
| Cc1sc(N)nc1-c1cn(S(=O)(=O)c2cccc3ccccc23)c2ccccc12 |  | Insoluble |  | Ki ([1]; hek293): Not Active; Ki [2]: Not Active |
| COc1ccc2c(c1)c(-c1[nH]c(N)nc1C)cn2S(=O)(=O)c1ccccc1.Cl | 0.676 µM | Soluble | > 10 µM |  |
